Legend:
[1] = target: T1, Polyunsaturated fatty acid 5-lipoxygenase (Rattus norvegicus) (UniProt P12527); test: Ability to inhibit 5-lipoxygenase by using a crude preparation of the cytosolic enzyme from the rat basophilic leukemia (RBL-1) cell line at a concentration of 25 uM; type: cell-based
T1 sequence (whole entry): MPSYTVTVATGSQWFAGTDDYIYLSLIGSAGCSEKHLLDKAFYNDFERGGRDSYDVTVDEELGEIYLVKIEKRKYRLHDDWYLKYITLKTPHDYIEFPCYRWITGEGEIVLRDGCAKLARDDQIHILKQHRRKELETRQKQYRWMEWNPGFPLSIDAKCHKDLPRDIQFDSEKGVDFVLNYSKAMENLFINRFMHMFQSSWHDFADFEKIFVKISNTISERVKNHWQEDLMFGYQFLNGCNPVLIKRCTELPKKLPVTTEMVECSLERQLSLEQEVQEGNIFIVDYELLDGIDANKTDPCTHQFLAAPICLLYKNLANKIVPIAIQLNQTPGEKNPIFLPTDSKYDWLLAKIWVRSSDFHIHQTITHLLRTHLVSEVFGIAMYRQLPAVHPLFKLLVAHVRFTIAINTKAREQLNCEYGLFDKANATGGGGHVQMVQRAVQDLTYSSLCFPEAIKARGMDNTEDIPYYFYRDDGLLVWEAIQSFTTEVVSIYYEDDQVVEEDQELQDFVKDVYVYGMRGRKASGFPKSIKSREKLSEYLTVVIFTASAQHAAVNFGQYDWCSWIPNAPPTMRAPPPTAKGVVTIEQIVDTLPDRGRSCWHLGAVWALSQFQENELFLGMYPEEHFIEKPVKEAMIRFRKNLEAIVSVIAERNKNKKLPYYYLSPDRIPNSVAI

Mus musculus [2] = test: Effective dose to inhibit 50% of mouse arachidonic acid induced ear edema assay; type: functional
Method in brief: (§1)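 Groups of 10 male CF1 mice (18–20 g). Compound in acetone is applied topically to both ears just before 1 mg arachidonic acid in acetone is applied to one ear; the other ear serves as control. Mice are killed 60 min later and 6-mm ear punches weighed; swelling is the weight difference. %Inhibition = [(C−T)/C]×100, with Student's t test.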

Mus musculus [3] = test: Percentage inhibition of the mouse arachidonic acid induced ear edema assay (AA) at a dose of 100 ug/ear; type: functional; method in brief: as §1
Mus musculus [4] = test: percentage inhibition of the mouse arachidonic acid induced ear edema assay (AA) (Dose is 100 ug/ear); type: functional; method in brief: as §1
[5] = target: T2, Polyunsaturated fatty acid 5-lipoxygenase (Rattus norvegicus, UniProt P12527); test: Ability to inhibit 5-lipoxygenase by using a crude preparation of the cytosolic enzyme from the rat basophilic leukemia (RBL-1) cell line; type: cell-based
T2 sequence (P12527 whole entry): T1 sequence (whole entry)
Method in brief: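 Crude cytosolic enzyme (supernatant) from RBL-1 cells, amount giving net 3300–3800 dpm 5-HETE (9–20 μg cell protein/assay). Enzyme is preincubated 5 min at 37 °C, pH 7.0, with compound (in 5% DMSO/Tris pH 8.5) in phosphate buffer with EDTA, gelatin, glutathione, CaCl2 and 0.012 mM indomethacin. Reaction is started with 0.042 mM final [14C]arachidonic acid and stopped by freezing after 2 min.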

Cyclooxygenase = target: T3, Cyclooxygenase (Bos taurus, UniProt O62664+O62698); test: In vitro inhibition of Prostaglandin G/H synthase in BSV cell line.; type: cell-based
T3 sequence (O62664 whole entry): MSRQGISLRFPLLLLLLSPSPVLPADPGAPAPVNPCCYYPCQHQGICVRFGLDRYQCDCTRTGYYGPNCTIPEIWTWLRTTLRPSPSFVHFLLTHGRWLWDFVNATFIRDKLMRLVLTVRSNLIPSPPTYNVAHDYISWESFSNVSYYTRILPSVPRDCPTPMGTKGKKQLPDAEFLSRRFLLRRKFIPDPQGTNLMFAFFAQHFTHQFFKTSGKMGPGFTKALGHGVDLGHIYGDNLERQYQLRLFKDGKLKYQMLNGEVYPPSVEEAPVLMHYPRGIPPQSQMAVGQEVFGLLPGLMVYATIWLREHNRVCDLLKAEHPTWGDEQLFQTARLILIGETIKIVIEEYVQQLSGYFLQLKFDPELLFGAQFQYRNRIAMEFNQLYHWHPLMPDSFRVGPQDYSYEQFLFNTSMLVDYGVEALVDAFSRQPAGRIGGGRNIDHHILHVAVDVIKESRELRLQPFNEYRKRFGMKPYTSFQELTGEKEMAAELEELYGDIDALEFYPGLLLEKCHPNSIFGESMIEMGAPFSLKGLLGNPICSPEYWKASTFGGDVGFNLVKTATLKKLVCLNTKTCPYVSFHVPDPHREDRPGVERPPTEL
T3 sequence (O62698 whole entry): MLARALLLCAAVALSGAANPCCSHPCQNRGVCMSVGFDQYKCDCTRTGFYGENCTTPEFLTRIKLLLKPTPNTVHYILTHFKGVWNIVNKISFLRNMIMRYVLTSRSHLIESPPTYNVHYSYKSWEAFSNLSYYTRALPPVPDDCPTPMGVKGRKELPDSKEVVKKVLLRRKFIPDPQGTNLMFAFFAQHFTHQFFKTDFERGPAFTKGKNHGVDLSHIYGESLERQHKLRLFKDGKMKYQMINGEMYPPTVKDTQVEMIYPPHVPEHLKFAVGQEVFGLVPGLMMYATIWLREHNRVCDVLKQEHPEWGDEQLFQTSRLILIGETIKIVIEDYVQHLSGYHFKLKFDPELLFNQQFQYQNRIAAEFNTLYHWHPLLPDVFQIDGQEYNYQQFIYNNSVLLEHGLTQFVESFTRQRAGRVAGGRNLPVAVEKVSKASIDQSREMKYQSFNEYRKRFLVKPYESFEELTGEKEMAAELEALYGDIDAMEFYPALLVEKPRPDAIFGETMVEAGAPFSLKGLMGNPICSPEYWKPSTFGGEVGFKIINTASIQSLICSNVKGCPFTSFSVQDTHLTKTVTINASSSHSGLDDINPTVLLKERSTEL

[6] = target: Cyclooxygenase (Bos taurus) (UniProt O62664+O62698); test: Ability to inhibit Prostaglandin G/H synthase by using the bovine seminal vesicle enzyme assay on BSV cell line at a concentration of 75 uM; type: tissue-based
Method in brief: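 Bovine seminal vesicle cyclooxygenase (40 μg) with Tris pH 8.5 and cofactors (glutathione, epinephrine, EDTA) is chilled on ice. Compound in DMSO diluted with Tris is added, then preincubated 2 min at 37 °C. [14C]arachidonic acid (0.2 μCi/mL in 0.1 mM sodium arachidonate) is added and the reaction runs 10 min. Duplicates are run; values are the percent inhibition at the concentration shown.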

SMILES	inhibition [1]	ED50 (Mus musculus [2])	Inhibition (Mus musculus [3])	Inhibition (Mus musculus [4])	IC50 [5]	IC50 (Cyclooxygenase)	inhibition [6]
COc1ccc2c(c1)c(CC(=O)O)c(C)n2C(=O)c1ccc(Cl)cc1 [INDOMETHACIN]	47%	780 ug ear-1	20%				
CC(=O)Nc1c(Cc2ccccc2)ccc2ccccc12	13%		8%				
Oc1ccc2ccccc2c1Cc1ccccc1				23%	3.9 µM	16 µM	
Oc1ccccc1Cc1ccccc1			32%		63 µM		22%
OCc1ccccc1/C=C/Cc1cc2c(cc1O)CCO2		55 ug ear-1	52%		0.25 µM	57 µM	
CCOC(=O)CCC/C(=N\O)c1ccc2ccccc2c1O			29%		2.7 µM		27%
C=CCc1ccc2ccccc2c1O		4.4 ug ear-1	91%		0.056 µM	18 µM	
O=C1CCN(c2ccccc2)N1 [PHENIDONE]		41 ug ear-1	58%				31%
O=C(O)c1c(Cc2ccccc2)ccc2ccccc12	2%		0%				15%
CCOC(=O)CCCCc1ccc2ccccc2c1O		40 ug ear-1	74%		0.011 µM	18 µM	
CCOC(=O)c1ccc2ccccc2c1O			0%		25 µM		0%
O=C1C=C(Cc2ccccc2)C(=O)c2ccccc21			59%		0.29 µM		16%
O=C(c1ccccc1)c1ccc2ccccc2c1O			30%		20 µM		26%
CCOC(=O)CCCC(=O)c1ccc2ccccc2c1O	23%		13%				12%
COc1c(OC)c(OC(C)=O)c2cc(Cl)ccc2c1OC(C)=O [LONAPALENE]		100 ug ear-1	50%		0.7 µM		0%
OCCOc1c(Cc2ccccc2)ccc2ccccc12			12%		40 µM		28%
Oc1c(Cc2ccccc2)ccc2ccccc12		9.4 ug ear-1	82%		0.019 µM	3.4 µM	
COc1c(Cc2ccccc2)ccc2ccccc12			5%		55 µM		0%

From ChEMBL document CHEMBL1124955, “2-substituted-1-naphthols as potent 5-lipoxygenase inhibitors with topical antiinflammatory activity” (J Med Chem, 1990)
